# High-throughput results: PubChem BioAssay, several laboratories
# SENP1 inh = inhibitors of human SENP1 SUMO protease catalytic domain. recombinant SENP1 catalytic domain, CyPet-SUMO1-YPet FRET cleavage. inhibition, % at 10 µM. 360,000 compounds, 0.21% hits. AID 624204;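 active means inhibition at least 30% at 10 µM, raw YFP signal under a set limit, fluorescence ratio 0.5 to 1.5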;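 further: 0% = enzyme with DMSO and 100% = no enzyme wells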
# Target sequence (Q9P0U3 419-644 limits assumed): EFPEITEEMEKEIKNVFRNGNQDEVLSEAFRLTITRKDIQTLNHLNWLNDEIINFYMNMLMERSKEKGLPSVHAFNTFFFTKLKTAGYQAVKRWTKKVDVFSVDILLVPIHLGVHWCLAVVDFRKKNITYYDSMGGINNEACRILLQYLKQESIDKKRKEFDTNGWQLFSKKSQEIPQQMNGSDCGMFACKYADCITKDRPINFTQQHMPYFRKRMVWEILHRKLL
#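 system = hSENP1 catalytic domain, recombinant | reagent = SFCypet-SUMO1-SFYpet substrate at 25 nM | doses = one dose per compound, 10 µM, 0.5% DMSO | incubation = enzyme reaction for 50 min at room temperature, dark | measured by = FRET, CFP and YFP emission | controls = no-enzyme low, enzyme-DMSO high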
# SENP8 block-1 = blocks the human protease SENP8. Q96LD8. purified SENP8, Z-RLRGG-aminoluciferin cleavage, luminescence. inhibition, % at 10 µM. 330,000 compounds, 1.2% hits. AID 2540; in the data active means inhibition above about 50%
# SENP7 block = inhibitors of human SENP7 protease; inhibition, % at 5 µM; 330,000 compounds, 1.5% hits; Q9BQF6; recombinant SENP7, Z-RLRGG-aminoluciferin luminescence, 40 min;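 active means inhibition above about 50% at the single test dose, limit read from the data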;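 further: plate controls were DMSO with enzyme for no effect and no enzyme buffer wells for full effect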
# SENP6 block = inhibitors of human SENP6 protease; Recombinant SENP6 catalytic domain, aminoluciferin luminescence; inhibition, % at 10 µM; 330,000 compounds, 1.8% hits;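 active means inhibition above about 50% at the single tested dose, limit read from the data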;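 further: plate controls were DMSO wells with enzyme for no effect and DMSO wells lacking enzyme for full effect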
# SENP8 block-2 = blocks human SENP8 cleavage of Nedd8 substrate; 360,000 compounds, 0.64% hits; recombinant SENP8, Nedd8 substrate fluorescence; inhibition, % at 20 µM; in the data active means inhibition mostly above about 40%, no sharp cut-off; inactive means mostly below about 27%
# HSP90 inh = inhibitors of HSP90 luciferase refolding in rabbit reticulocyte lysate; inhibition, % at 5.6 µM; 290,000 compounds, 0.91% hits; luciferase refolding luminescence, 3 h;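 active means inhibition above the screen-wide mean plus 3 SD, computed separately per campaign, cut at about 16% in these data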;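 further: 0% = DMSO wells and 100% = 60 µM geldanamycin wells; inhibitors lower the luminescence because luciferase stays unfolded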
# SENP8 conf = human SENP8 inhibition, confirmed; Recombinant SENP8, Z-RLRGG-aminoluciferin luminescence, 60 min; 6,200 compounds, 40% hits; inhibition, % at 12.5 µM; shares compounds with SENP7 block;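 active means mean inhibition across replicates above about 50%, limit read from the data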
# SENP6 conf = confirmation of human SENP6 protease inhibitors. shares compounds with SENP7 block. 6,200 compounds, 58% hits. recombinant SENP6, Z-RLRGG-aminoluciferin luminescence. inhibition, % at 12.5 µM. AID 488915
# SENP7 confirm = confirmation of human SENP7 protease inhibitors; shares compounds with SENP7 block; recombinant SENP7, Z-RLRGG-aminoluciferin luminescence, 40 min; inhibition, % at 12.5 µM; 6,200 compounds, 69% hits; AID 488917
# Casp3 SENP sel = inhibits human caspase-3 in SENP selectivity test. shares compounds with SENP7 block. purified caspase-3, Z-DEVD-aminoluciferin luminescence, 60 min. inhibition, % at 12.5 µM. 6,200 compounds, 60% hits. AID 488918;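 active means mean inhibition above about 50%, limit read from the data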;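 further: plate controls were enzyme with DMSO for no effect and wells without caspase-3 for full effect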
# Target sequence (P42574 28-227 limits assumed): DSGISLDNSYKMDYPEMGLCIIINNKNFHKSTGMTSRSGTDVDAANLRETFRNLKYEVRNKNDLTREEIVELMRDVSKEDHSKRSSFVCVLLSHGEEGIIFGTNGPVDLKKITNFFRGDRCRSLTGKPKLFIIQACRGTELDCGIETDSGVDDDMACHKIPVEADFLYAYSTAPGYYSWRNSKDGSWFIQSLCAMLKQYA
# Luc interf = luminescence interference (SENP counter-screen) | shares compounds with SENP7 block | Pre-incubated SENP8/Z-RLRGG-aminoluciferin, luciferase luminescence interference | inhibition, % at 12.5 µM | 6,200 compounds, 39% hits | AID 488919;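 active means mean inhibition above about 50% when retested at one dose, limit read from the data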;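 further: plate controls were DMSO wells with completed reaction for no effect and substrate without enzyme for full effect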
# * = called active by the depositor; i = inactive; . = not tested or not shown. Sampled rows, rich in hits. Any-hit rate of the full collection: about 2.9%.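 How the source made its calls, unless noted: active means mean inhibition above about 50% in the one-dose retest (limit read from the data); inactive means the rest.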
SMILES,SENP1 inh,SENP8 block-1,SENP7 block,SENP6 block,SENP8 block-2,HSP90 inh,SENP8 conf,SENP6 conf,SENP7 confirm,Casp3 SENP sel,Luc interf
O=C(CCN1C(=O)/C(=C/c2ccccc2Cl)SC1=S)NN1CCOCC1,3,45,52*,37,14,-2,8,8,8,16,4
COC1=C(Nc2ccc(C)cc2)C(=O)c2ccccc2C1=O,3,5,12,30,-51,1,.,.,.,.,.
COc1ccc(CCC(=O)NNC(=S)Nc2cccc(C(C)=O)c2)cc1,4,-6,-12,-30,-3,2,.,.,.,.,.
COc1ccc(C(=O)NC2CCN(C(=S)NCc3ccco3)CC2)cc1,-1,-3,60*,-11,13,0,-1,4,11,6,1
Oc1c(-c2cc(-c3ccco3)[nH]n2)ccc2ccccc12,8,55*,55*,44,-11,-1,3,69*,86*,17,5
Nc1n[nH]c(N)c1N=Nc1ccccc1,2,-2,4,-5,27,-9,.,.,.,.,.
NS(=O)(=O)c1ccc(NN=C2CCCCC2)c([N+](=O)[O-])c1,0,-7,0,-14,25,-1,.,.,.,.,.
CCOCc1c(C(=O)NCC(c2ccco2)N2CCCC2)oc2ccccc12 (stereo not given),-5,5,-3,-4,-6,.,.,.,.,.,.
CCC(=O)c1coc2ccc(O)cc12,1,-8,-12,9,-19,4,.,.,.,.,.
COc1ccc2nc(NC(=O)Nc3ccccc3)sc2c1,1,49,85*,68*,0,13,44,46,91*,52*,11
CC(=O)c1cccc(NC(=O)C2C3C=CC(C3)C2C(=O)O)c1 (stereo not given),0,-2,1,-1,9,0,.,.,.,.,.
Cc1ccc(C(=O)NNC(=S)Nc2cccc3ccccc23)s1,2,28,44,55*,-328,-2,-11,-13,-1,-2,16
Oc1nc(Nc2ccccc2)sc1/C=C1\C=Nc2ccccc21,-142,34,51*,64*,-33,5,13,34,55*,15,5
COc1ccc(C(=O)Nc2ccc(Cl)c(Cl)c2)c(OC)n1,2,-6,51*,12,9,-5,18,14,25,34,14
COc1ccc(Cn2c(-c3ccco3)nc3oc4cc(OC)ccc4c(=O)c3c2=O)cc1,-20,17,41,50*,-6,4,-20,-15,-6,0,-6
O=C(Nc1ccc(C(=O)N2CCCCC2)cc1)c1cccs1,0,47,60*,66*,10,-2,48,47,78*,83*,59*
Cc1cccc(-c2nc(=S)c3c(o2)CCCC3)c1,1,52*,72*,62*,5,-1,52*,49,76*,43,51*
O=C(NCCCN1CCCC1=O)C1CCC(CNS(=O)(=O)c2ccc(Cl)cc2)CC1 (stereo not given),1,-5,-13,-8,18,-2,.,.,.,.,.
O=C1CCOc2cc(OCc3ccccc3)ccc21,1,88*,95*,94*,8,6,94*,94*,101*,94*,93*
CCCCn1nnnc1C(c1ccccc1)N1CCN(C/C=C/c2ccccc2)CC1 (stereo not given),-2,.,.,.,7,.,.,.,.,.,.
Oc1ccc(C=NNc2ccccn2)c(O)c1,1,.,.,.,-3,.,.,.,.,.,.
Cc1noc(N)c1C(=O)Nc1ccc(C(C)(C)C)cc1,0,69*,86*,29,14,3,14,80*,96*,80*,80*
Cc1ccccc1OCC(=O)OCC(=O)Nc1cc(S(=O)(=O)N2CCCCC2)ccc1Cl,3,-2,4,-5,30,.,.,.,.,.,.
O=C(COC(=O)COc1ccccc1)Nc1ncc([N+](=O)[O-])s1,-11,88*,76*,91*,13,.,90*,89*,99*,92*,90*
CSc1ccc(/C=C/c2ccc3cccc(O)c3n2)cc1,-30,42,36,66*,-282,9,65*,90*,100*,91*,53*
SMILES,SENP1 inh,SENP8 block-1,SENP7 block,SENP6 block,SENP8 block-2,HSP90 inh,SENP8 conf,SENP6 conf,SENP7 confirm,Casp3 SENP sel,Luc interf
COC(=O)CCC(C)C1CCC2C3C(OC(C)=O)CC4CC(O)CCC4(C)C3CC(O)C12C (stereo not given),-1,.,.,.,6,.,.,.,.,.,.
Cc1cccc(/C(N)=N/OC(=O)Cc2ccccc2)c1,1,-12,-13,8,2,-3,.,.,.,.,.
O=c1cc(-c2ccc3c(c2)OCCO3)oc2ccc(Cl)cc12,-9,16,91*,36,-398,-3,23,26,43,41,11
O=C(/C=C/c1ccco1)NC(=S)Nc1cccc(-c2nc3ccccc3s2)c1,3,41,5,63*,-38,4,20,17,7,19,-2
O=C(Nc1cccnc1)c1cc2cc(Br)ccc2o1,-1,85*,92*,91*,5,0,89*,88*,100*,91*,32
COc1cc(C(=S)N2CCCC2)cc(OC)c1O,3,2,0,-6,11,4,.,.,.,.,.
COc1ccc(CN2CCC(n3nccc3NC(=O)c3cccc(F)c3)CC2)cc1O,0,0,0,-16,8,-4,.,.,.,.,.
CCC1c2ccccc2C(=O)C1C(N)=O (stereo not given),1,.,.,.,-163,.,.,.,.,.,.
CS(=O)(=O)c1ccc2nc(NC(=O)c3cc4ccccc4o3)sc2c1,-1,52*,54*,83*,i,3,17,14,41,34,6
CCCC(=O)Nc1cnc(NC(=O)c2cccc(F)c2)cc1C,2,53*,79*,82*,16,17*,78*,75*,94*,92*,75*
O=C(/C=C/Nc1ccc(Br)cn1)c1cccc(OC(F)F)c1,-40,49,62*,40,-263,.,15,31,34,17,1
Nc1c(C(=O)NCc2ccccc2)c2nc3ccccc3nc2n1-c1ccc2c(c1)OCO2,-53,30,-3,68*,-261,0,11,12,-3,3,0
